Source: ChEMBL document CHEMBL3243939, “Derivatives of 1,3-disubstituted 2,4(1H,3H)-quinazolinediones as possible peripheral vasodilators or antihypertensive agents” (1979)
≈ marks a conversion by molar mass, not a printed value.

Tests used:
Rattus norvegicus = assay: Antihypertensive activity in Wistar rat assessed as decrease of systolic blood pressure at 31 mg/kg, po up to 8 hrs; type: functional, Artery
Outline: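 Renal hypertension in female Wistar rats: figure-of-eight ligature on one kidney, other kidney removed. Rats with systolic pressure above 160 mmHg used, groups of ten. Tail-cuff occlusion with pulse detector measured systolic pressure before and 2, 4, 6, 8 h after a 31 mg/kg oral dose. Value is the mean decrease over 8 h ± standard error.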

Canis familiaris = assay: Vasodilatory activity in dog assessed as increase of femoral blood flow by 100 mL/min administered as intraarterially; type: functional, Canis lupus familiaris
Outline: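 Pentobarbital-anesthetized dogs with an electromagnetic flowmeter sensor around a femoral artery. Compound was injected intraarterially through a branch vessel at increasing doses, and the peak flow increase after each dose was recorded. ED100, the dose raising flow 100 mL/min above control, was extrapolated from the dose-response curve.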

Oryctolagus cuniculus = species on record: Oryctolagus cuniculus; assay: Blockade of alpha-adrenergic receptor in rabbit aortic strips assessed as reduction of epinephrine-induced response
Outline: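 Rabbit aortic strip sensitized by repeated exposure to 0.01 mcg/mL epinephrine. Responses to this concentration were compared before and after 200 s incubation with rising compound concentrations. Percent blockade was calculated at each concentration. ED50, the concentration blocking the response by 50%, was extrapolated from the concentration-response curve.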

Compound | Activity (Rattus norvegicus) | ED100 (Canis familiaris) | ED50 (Oryctolagus cuniculus)
CN(C)CCCN1C(=O)C(CCCCCCCN2CCN(c3ccccc3)CC2)C(=O)c2ccccc21.CO.O=C(O)C(=O)O (configuration not stated) | 12 mmHg | 205 µg | 0.64 µg/mL
COc1ccc(Cc2nccc3cc(OC)c(OC)cc23)cc1OC [PAPAVERINE] | – | 1825 µg | –
Cc1ccc(N(CC2=NCCN2)c2cccc(O)c2)cc1 [PHENTOLAMINE] | 45 mmHg | 117 µg | 0.03 µg/mL (≈ 0.107 µM)
